Results as given in ChEMBL document CHEMBL1157301, “N-Methyl-4-hydroxy-2-pyridinone analogues from Fusarium oxysporum” (J Nat Prod, 2006).
Values after ≈ are worked out from the molar mass of the structure shown. Active and inactive are the calls of the source. The calls are words filed in the database; no cut-off is given here.

What was measured:
Assay type in all cases: functional, organism-based
[1] = system: Candida albicans; experiment: Antifungal activity against Candida albicans ATCC 90028 at 37 degC after 18 to 24 hrs
[2] = system: Cryptococcus neoformans; experiment: Antifungal activity against Cryptococcus neoformans ATCC 90113 at 30 degC after 68 to 72 hrs
[3] = system: Mycobacterium intracellulare; experiment: Antimycobacterial activity against Mycobacterium intracellular ATCC 23068 at 37 degC after 68 to 72 hrs
Procedure, shortened: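 Modified Franzblau microdilution. Samples in DMSO, serially diluted in 20% DMSO/saline, tested in duplicate. Inoculum in Middlebrook 7H9 broth with OADC and 5% Alamar Blue, pH 7.3. Incubated at 37 °C, 10% CO2, 68–72 h. Fluorescence read at 544ex/590em before and after incubation. IC50 from percent growth versus concentration; MIC is the lowest concentration with no detectable growth. Ciprofloxacin control.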

[4] = system: Aspergillus fumigatus; experiment: Antifungal activity against Aspergillus fumigatus ATCC 90906 at 30 degC after 68 to 72 hrs
[5] = system: Fusarium verticillioides; experiment: Antifungal activity against Fusarium verticillioides up to 1 mg/mL by disk assay
Procedure, shortened: (§1)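 Disk diffusion assay run as described by Alam et al., with captan as positive control; compounds tested up to 1mg/mL.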

[6] = system: Aspergillus flavus; experiment: Antifungal activity against Aspergillus flavus up to 1 mg/mL by disk assay; procedure, shortened: as §1
[7] = system: Candida albicans; experiment: Antifungal activity against Candida albicans ATCC 90028 up to 50 ug/mL after 18 to 24 hrs at 37 degC

Row | Structure (SMILES) | Activity [1] | Activity [2] | Activity [3] | Activity [4] | Activity [5] | Activity [6] | IC50 [4] [µg/mL] | other results
1 | CCC(C)CC(C)/C=C(\C)[C@@H]1O[C@H](c2c(O)c(-c3ccc(O)cc3)cn(C)c2=O)CC[C@H]1C (stereo not given in full) | inactive | inactive | inactive | inactive | inactive | inactive | – | –
2 | C[C@@H]1[C@H](O)[C@@H](C)/C=C/C=C/C=C/C=C/C=C/C=C/C=C/[C@H](O[C@@H]2O[C@H](C)[C@@H](O)[C@H](N)[C@@H]2O)C[C@@H]2O[C@](O)(C[C@@H](O)C[C@@H](O)[C@H](O)CC[C@@H](O)C[C@@H](O)CC(=O)O[C@H]1C)C[C@H](O)[C@H]2C(=O)O [AMPHOTERICIN B] | – | – | – | – | – | – | 0.91 (≈ 0.985 µM) | –
3 | O=C(O)c1cn(C2CC2)c2cc(N3CCNCC3)c(F)cc2c1=O [CIPROFLOXACIN] | – | – | – | – | – | – | – | MIC [3]: 0.63 µg/mL (≈ 1.9 µM)
4 | CCC(C)CC(C)/C=C(\C)[C@@H]1O[C@H](c2c(O)c([C@@]3(O)CCC(OC)(OC)C[C@@H]3O)cn(C)c2=O)CC[C@H]1C (stereo not given in full) | inactive | inactive | inactive | inactive | inactive | inactive | – | –
5 | COC[C@H]1OC(=O)c2coc3c2[C@@]1(C)C1=C(C3=O)[C@@H]2CCC(=O)[C@@]2(C)C[C@H]1OC(C)=O [WORTMANNIN] | – | – | – | – | – | – | – | IC50 [1]: 0.25 µg/mL (≈ 0.584 µM); MIC [1]: 0.78 µg/mL (≈ 1.82 µM)
6 | CCC(C)CC(C)/C=C(\C)C1OC(c2c(O)c([C@]3(O)CCC(=O)C[C@@H]3O)cn(C)c2=O)CC[C@@H]1C (stereo not given in full) | – | – | – | – | inactive | inactive | 2 (≈ 4.08 µM) | IC50 [2]: 35 µg/mL (≈ 71.5 µM); Activity [7]: inactive
7 | CCC(C)CC(C)/C=C(\C)[C@@H]1O[C@H](c2c(O)c(-c3ccc(O)cc3)c[nH]c2=O)CC[C@H]1C (stereo not given in full) | inactive | inactive | inactive | inactive | inactive | inactive | – | –
8 | CC[C@H](C)[C@H]1C(=O)O[C@H](C(C)C)C(=O)N(C)[C@@H](C(C)C)C(=O)O[C@H](C(C)C)C(=O)N(C)[C@@H](C(C)C)C(=O)O[C@H](C(C)C)C(=O)N1C [ENNIATIN B1] | – | – | – | – | – | – | – | IC50 [1]: 2 µg/mL (≈ 3.06 µM); MIC [1]: 6.25 µg/mL (≈ 9.56 µM); IC50 [2]: 9 µg/mL (≈ 13.8 µM); MIC [2]: 25 µg/mL (≈ 38.2 µM); IC50 [3]: 15 µg/mL (≈ 22.9 µM)
9 | CCC(C)CC(C)/C=C(\C)[C@@H]1O[C@H](c2c(O)c([C@@]3(O)CCC(=O)C[C@H]3O)cn(C)c2=O)CC[C@H]1C (stereo not given in full) | – | – | – | – | inactive | inactive | 35 (≈ 71.5 µM) | –
